The record followed here is ChEMBL document CHEMBL4715738, “In Vitro Antibacterial Activity of Curcumin-Polymyxin B Combinations against Multidrug-Resistant Bacteria Associated with Traumatic Wound Infections” (J Nat Prod, 2016).

In data set [1] the test system is Enterococcus faecium. Put plainly: Synergistic antibacterial activity against vancomycin-resistant Enterococcus faecium OEF42 assessed as fractional inhibitory concentration index measured after 24 hrs in presence of curcumin by checkerboard assay. The format is functional. In a few lines: (§1)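 FICI was derived from checkerboard MICs. Synergy was defined as FICI ≤ 0.5 and additive as FICI > 0.5−4.0. Where an MIC was not reached, the dilution above the maximum dose was used in the FICI calculation. Experiments were run in triplicate and reported as means.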

Data set [2] deals with Stenotrophomonas maltophilia. Put plainly: Antibacterial activity against Stenotrophomonas maltophilia NCTC 10258 assessed as reduction in colony formation at MIC measured after 24 hrs by time kill assay. Type of data set: functional, organism-based. In a few lines: (§2)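 Time-kill in Mueller-Hinton 2 broth. Inoculum was a 1/1000 dilution of a 16 h overnight culture, about 10^6 CFU/mL, 10 mL per tube. Arms were each agent alone at ×1 MIC, or the combination at ×1 MIC plus ×0.5 MIC partner. Incubated at 37 °C with continuous agitation for 24 h. Samples taken at 0, 2, 4, 6 and 24 h, serially diluted and plated on IsoSensitest agar for CFU counts.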

In data set [3] the test system is Pseudomonas aeruginosa. Put plainly: Antibacterial activity against Pseudomonas aeruginosa PA14 assessed as reduction in bacterial growth incubated for 24 hrs in presence of curcumin. The format is functional.
The subject of data set [4] is Enterococcus faecalis. Put plainly: Antibacterial activity against […] Enterococcus faecalis ATCC 29212 assessed as reduction in bacterial growth incubated for 24 hrs in presence of curcumin. Type of data set: functional.
In data set [5] the test system is Acinetobacter baumannii. Put plainly: Antibacterial activity against Acinetobacter baumannii NCTC 19606 assessed as reduction in bacterial growth incubated for 24 hrs in presence of curcumin. The format is functional.
The test system of data set [6] is Streptococcus pyogenes. Put plainly: Antibacterial activity against Streptococcus pyogenes SPY2 assessed as reduction in bacterial growth incubated for 24 hrs in presence of curcumin. Type of data set: functional.
Data set [7] concerns Pseudomonas aeruginosa. Kind of data set: Antibacterial activity against Pseudomonas aeruginosa ATCC 27853 assessed as reduction in bacterial growth incubated for 24 hrs in presence of curcumin. Type of data set: functional.
Data set [8] concerns Staphylococcus aureus. Put plainly: Antibacterial activity against Staphylococcus aureus ATCC 25923 assessed as reduction in bacterial growth incubated for 24 hrs in presence of curcumin. The format is functional.
In data set [9] the test system is Stenotrophomonas maltophilia. Kind of data set: Synergistic antibacterial activity against Stenotrophomonas maltophilia SMS01 assessed as fractional inhibitory concentration index measured after 24 hrs in presence of curcumin by checkerboard assay. Type of data set: functional. In a few lines: (§3)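 FICI calculated from combination MICs; ≤0.5 taken as synergy and >0.5–4.0 as additive. Where an MIC was not reached, the dilution above the highest concentration tested was used in the calculation. Run in triplicate and reported as means.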

Data set [10] deals with Enterococcus faecium. Put plainly: Antibacterial activity against vancomycin-resistant Enterococcus faecium OEF42 assessed as reduction in bacterial growth incubated for 24 hrs in presence of curcumin. The format is functional.
Data set [11] has as its system Escherichia coli. Put plainly: Antibacterial activity against Escherichia coli EC2 harboring CTX-M-15 assessed as reduction in bacterial growth incubated for 24 hrs in presence of curcumin. Type of data set: functional.
For data set [12], the system named is Acinetobacter baumannii. Kind of data set: Synergistic antibacterial activity against Acinetobacter baumannii NCTC 19606 assessed as fractional inhibitory concentration index measured after 24 hrs in presence of curcumin by checkerboard assay. The format is functional. In a few lines: as §1
For data set [13], the system named is Escherichia coli. Put plainly: Synergistic antibacterial activity against Escherichia coli EC2 harboring CTX-M-15 assessed as fractional inhibitory concentration index measured after 24 hrs in presence of curcumin by checkerboard assay. Type of data set: functional. In a few lines: as §1
The test system of data set [14] is Acinetobacter baumannii. Kind of data set: Synergistic antibacterial activity against Acinetobacter baumannii AB16 harboring OXA-23 clone 2 assessed as fractional inhibitory concentration index measured after 24 hrs in presence of curcumin by checkerboard assay. Type of data set: functional. In a few lines:
as §1

Data set [15] has as its system Streptococcus pyogenes. Kind of data set: Antibacterial activity against Streptococcus pyogenes SPY1 assessed as reduction in bacterial growth incubated for 24 hrs in presence of curcumin. Type of data set: functional.
For data set [16], the system named is Acinetobacter baumannii. Kind of data set: Antibacterial activity against Acinetobacter baumannii AB14 harboring OXA-23 clone 1 assessed as reduction in bacterial growth incubated for 24 hrs in presence of curcumin. The format is functional.
Data set [17] has as its system Acinetobacter baumannii. Put plainly: Antibacterial activity against Acinetobacter baumannii AB12 harboring OXA-23 assessed as reduction in bacterial growth incubated for 24 hrs in presence of curcumin. The format is functional.
The test system of data set [18] is Pseudomonas aeruginosa. Put plainly: Synergistic antibacterial activity against Pseudomonas aeruginosa PAO1 assessed as fractional inhibitory concentration index measured after 24 hrs in presence of curcumin by checkerboard assay. Type of data set: functional. Put shortly: as §3
In data set [19] the test system is Enterococcus faecium. Put plainly: Potentiation of polymyxin B-induced antibacterial activity against vancomycin-resistant Enterococcus faecium OEF65 assessed as fold reduction in polymyxin B MIC measured after 24 hrs in presence of polymyxin B by checkerboard assay. The format is functional.
The test system of data set [20] is Escherichia coli. Put plainly: Antibacterial activity against Escherichia coli NCTC 12241 assessed as reduction in bacterial growth incubated for 24 hrs in presence of polymyxin B. The format is functional.
Data set [21] deals with Enterococcus faecium. Kind of data set: Antibacterial activity against vancomycin-resistant Enterococcus faecium OEF65 assessed as reduction in bacterial growth incubated for 24 hrs in presence of polymyxin B. The format is functional.
For data set [22], the system named is Acinetobacter baumannii. Put plainly: Potentiation of polymyxin B-induced antibacterial activity against Acinetobacter baumannii NCTC 19606 assessed as fold reduction in polymyxin B MIC measured after 24 hrs in presence of polymyxin B by checkerboard assay. The format is functional.
Data set [23] deals with Escherichia coli. Put plainly: Potentiation of polymyxin B-induced antibacterial activity against Escherichia coli EC2 harboring CTX-M-15 assessed as fold reduction in polymyxin B MIC measured after 24 hrs […] checkerboard assay. The format is functional. In a few lines:
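Combination MICs from the checkerboard used for FICI calculation. Where no MIC was reached, the dilution above the top dose was used in the FICI. Run in triplicate; mean values reported.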

Data set [24] deals with Enterococcus faecium. Kind of data set: Potentiation of polymyxin B-induced antibacterial activity against vancomycin-resistant Enterococcus faecium OEF42 assessed as fold reduction in polymyxin B MIC measured after 24 hrs in presence of polymyxin B by checkerboard assay. Type of data set: functional.
The test system of data set [25] is Enterococcus faecium. Put plainly: Antibacterial activity against vancomycin-resistant Enterococcus faecium OEF42 assessed as reduction in bacterial growth incubated for 24 hrs in presence of polymyxin B. The format is functional.
Data set [26] has as its system Streptococcus pyogenes. Kind of data set: Antibacterial activity against Streptococcus pyogenes SPY1 assessed as reduction in bacterial growth incubated for 24 hrs in presence of polymyxin B. The format is functional.
Data set [27] relates to HaCaT. Put plainly: Cytotoxicity against human HaCaT cells at 174 uM measured after 4 hrs by CyTox 96 nonradioactive assay relative to control. The format is cell-based.
Data set [28] relates to Staphylococcus aureus. Put plainly: Antibacterial activity against methicillin-resistant Staphylococcus aureus NCTC 12493 assessed as reduction in bacterial growth incubated for 24 hrs in presence of polymyxin B. Type of data set: functional.
In data set [29] the test system is Stenotrophomonas maltophilia. Put plainly: Bactericidal activity against Stenotrophomonas maltophilia NCTC […] assessed as log reduction in colony forming units at 0.5 fold MIC measured after 24 hrs in presence of polymyxin B at MIC by time kill assay. The format is functional. In a few lines:
as §2

Data set [30] relates to Stenotrophomonas maltophilia. Kind of data set: Antibacterial activity against Stenotrophomonas maltophilia NCTC 10258 assessed as reduction in bacterial colony formation at 0.5 fold MIC measured after 24 hrs by time kill assay. The format is functional, organism-based. Put shortly:
as §2

Data set [31] deals with Staphylococcus aureus. Kind of data set: Antibacterial activity against methicillin-resistant Staphylococcus aureus NCTC 12493 assessed as reduction in bacterial colony formation at 0.5 fold MIC measured after 24 hrs by time kill assay. Type of data set: functional, organism-based.
Data set [32] has as its system Acinetobacter baumannii. Put plainly: Bactericidal activity against Acinetobacter baumannii NCTC 19606 assessed as log reduction in colony forming units at 0.5 fold MIC measured after 24 hrs in presence of polymyxin B at MIC by time kill assay. The format is functional. Put shortly:
as §2

Data set [33] deals with Streptococcus pyogenes. Put plainly: Potentiation of polymyxin B-induced antibacterial activity against Streptococcus pyogenes SPY1 assessed as fold reduction in polymyxin B MIC measured after 24 hrs in presence of polymyxin B by checkerboard assay. Type of data set: functional.

The source made the active and inactive calls. Bounds are passed on as bounds.

For orientation: MIC means the least concentration at which growth counts as inhibited.

Regarding `CC[C@H](C)CCCCC(=O)N[C@@H](CCN)C(=O)N[C@H](C(=O)N[C@@H](CCN)C(=O)N[C@H]1CCNC(=O)[C@H]([C@@H](C)O)NC(=O)[C@H](CCN)NC(=O)[C@H](CCN)NC(=O)[C@H](CC(C)C)NC(=O)[C@@H](Cc2ccccc2)NC(=O)[C@H](CCN)NC1=O)[C@@H](C)O.O=S(=O)(O)O`, the “fractional inhibitory concentration index (FICI)” value is listed as 0.094 in [1]; 0.012 in data set [9]; 0.068 in data set [12]; 0.266 in data set [13]; 0.068 in data set [14]; 0.031 in [18]. The result in data set [2] was inactive. The minimum inhibitory concentration (MIC) in data set [3] was found to be 0.012 µM; in data set [4] it was 0.096 µM; in data set [5] it was 0.012 µM; in data set [6], 0.79 µM; in [7], 0.006 µM; in data set [8], 6.1 µM. Further, the minimal inhibitory concentration (MIC) in data set [10] was found to be 3.1 µM; in data set [11], 0.024 µM; in data set [15], 0.19 µM; in data set [16], 0.024 µM; in data set [17], 0.024 µM.
Take `COc1cc(/C=C/C(=O)CC(=O)/C=C/c2ccc(O)c(OC)c2)ccc1O` [CURCUMIN]: the “fold change (FC)” value in data set [19], in data set [22], in data set [23], in [24] and in data set [33] was 3 throughout. Moreover, the minimum inhibitory concentration (MIC) in data set [20] amounted to 43 µM; in data set [21] it was 43 µM; in data set [25], 22 µM; in [26], 43 µM; in data set [28], 43 µM. Besides, the Activity in data set [27] was 34%; in [29] it was >3 log10CFU/ml; in data set [32] it was >3 log10CFU/ml. The result in data set [30] and in [31] was inactive.
